Measured values as given in article PMC7126014 (Fitoterapia, 2010).

Assays:
[1] = test system: human rotavirus (Wa-1 strain); assay: Antirotavirus activity by cytopathic effect; type: cell-based; conditions: for antiviral (antirotavirus) activity in words: non-cytotoxic concentrations; for IC50: human rotavirus, NA = no antiviral activity
How it was run: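 MA104 cells grown in 199 medium with 10% fetal bovine serum, penicillin G, streptomycin and amphotericin B at 37 °C, 5% CO2, were infected with human rotavirus Wa-1, which had been propagated in MA104 cells with trypsin (5 μg/ml) and titred as TCID50/ml. Test compound was dissolved in 1% DMSO in 199 medium and filter-sterilised. Read-out was cytopathic-effect inhibition. IC50 came from linear regression of concentration–effect curves, as the mean of three independent experiments.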

MA104 cells = assay: Cytotoxicity by microscopical cell morphology evaluation; type: cell-based; conditions: mean of three independent experiments
How it was run: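 Toxicity to MA104 cells was scored by microscopic assessment of cell morphology. Cells were grown in 199 medium with 10% fetal bovine serum and antibiotics at 37 °C in humidified 5% CO2. Test compound was dissolved in 1% DMSO in 199 medium and filtered at 0.22 μm. CC50 was estimated by linear regression of concentration–effect curves, as the mean of three independent experiments.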

rotavirus = rotavirus infection in vitro; cited from earlier work

Row | IC50 ([1]; flavonols (Table 1)) [µM] | Compound | antiviral (antirotavirus) activity in words [1] | CC50 (MA104 cells; flavonols (Table 1)) [µM] | also measured
1 |  | O=c1c(O)c(-c2ccccc2O)oc2ccccc12 [compound 1] | did not grant antiviral activity | 61.4 | 
2 | 27.5 | O=c1c(O)c(-c2cccc(O)c2)oc2ccccc12 [compound 2] |  | 61.4 | 
3 |  | O=c1c(O)c(-c2ccc(O)cc2)oc2ccccc12 [compound 3] | did not grant antiviral activity | 61.4 | 
4 | 14.4 | O=c1c(O)c(-c2ccc(O)c(O)c2)oc2ccccc12 [compound 4] |  | 57.7 | 
5 |  | O=c1c(O)c(-c2cc(O)ccc2O)oc2ccccc12 [compound 5] | did not grant antiviral activity | 57.7 | 
6 | 18.2 | O=c1c(O)c(-c2cc(O)c(O)c(O)c2)oc2ccccc12 [compound 6] |  | 27.2 | 
7 |  | COc1ccc(-c2oc3ccccc3c(=O)c2O)cc1 [compound 7] | antiviral action was not observed | 29.1 | 
8 |  | COc1ccccc1-c1oc2ccccc2c(=O)c1O [compound 8] | antiviral action was not observed | 44.7 | 
9 | 26.2 | COc1ccc(-c2oc3ccccc3c(=O)c2O)c(OC)c1 [compound 9] |  | 52.3 | 
10 | 13.1 | COc1ccc(-c2oc3ccccc3c(=O)c2O)cc1OC [compound 10] |  | 52.3 | 
11 | 11.9 | COc1cc(-c2oc3ccccc3c(=O)c2O)cc(OC)c1OC [compound 11] |  | 47.5 | 
12 | 6.09 | COc1ccc(-c2oc3ccccc3c(=O)c2O)c(OC)c1OC [compound 12] |  | 23.8 | 
13 | 3.78 | O=c1c(O)c(-c2ccc(OCc3ccccc3)cc2)oc2ccccc12 [compound 13] | considerable antirotavirus action | 22.7 | 
14 |  | CCOc1cccc(-c2oc3ccccc3c(=O)c2O)c1 [compound 14] |  | 111 | 
15 |  | CCOc1ccccc1-c1oc2ccccc2c(=O)c1O [compound 15] |  | 111 | 
16 |  | CCOc1ccc(-c2oc3ccccc3c(=O)c2O)c(OCC)c1 [compound 16] |  | 47.8 | 
17 | 12 | CCOc1ccc(OCC)c(-c2oc3ccccc3c(=O)c2O)c1 [compound 17] |  | 23.9 | 
18 | 7.97 | CCOc1ccc(-c2oc3ccccc3c(=O)c2O)cc1OCC [compound 18] | promising antiviral activity | 47.8 | 
19 | 7.55 | O=c1c(O)c(-c2ccccc2OCc2ccccc2)oc2ccccc12 [compound 19] | considerable antirotavirus action | 45.3 | 

Row | IC50 ([1]; flavonols (Table 1)) [µM] | Compound | antiviral (antirotavirus) activity in words [1] | CC50 (MA104 cells; flavonols (Table 1)) [µM] | also measured
20 | 3.64 | CCc1ccc(-c2oc3ccccc3c(=O)c2O)cc1 [compound 21] | Antiviral activity was provided | 14.7 | 
21 | 6.12 | CCCCOc1cccc(-c2oc3ccccc3c(=O)c2O)c1 [compound 22] |  | 25.1 | 
22 | 75.4 | CCCCOc1ccccc1-c1oc2ccccc2c(=O)c1O [compound 23] |  | 302 | 
23 | 40.6 | CCCCOc1ccc(-c2oc3ccccc3c(=O)c2O)cc1 [compound 24] |  | 201 | 
24 | 6.8 | CCCCOc1ccc(-c2oc3ccccc3c(=O)c2O)cc1OCCCC [compound 25] | higher activity | 40.8 | 
25 | 10.2 | CCCCOc1ccc(-c2oc3ccccc3c(=O)c2O)c(OCCCC)c1 [compound 26] |  | 40.8 | 
26 | 15.7 | O=c1c(O)c(-c2ccccc2)oc2cc(O)ccc12 [compound 27] |  | 61.4 | 
27 |  | O=c1c(O)c(-c2ccc(O)c(O)c2)oc2cc(O)cc(O)c12 [compound 28] | antiviral activity was not observed | 103 | 
28 |  | COc1ccc2oc(-c3ccccc3)c(O)c(=O)c2c1 [compound 29] |  | 29.1 | 
29 |  | COc1ccc2c(=O)c(O)c(-c3ccccc3)oc2c1 [compound 30] |  | 29.1 | 
30 | 4.69 | COc1ccc(-c2oc3cccc(OC)c3c(=O)c2O)cc1 [compound 31] |  | 26.2 | 
31 | 17.4 | COc1ccc(-c2oc3ccc(OC)cc3c(=O)c2O)cc1 [compound 32] |  | 105 | 
32 | 6.37 | COc1ccc(-c2oc3cc(OC)ccc3c(=O)c2O)cc1 [compound 33] |  | 26.2 | 
33 | 11.8 | COc1ccc(-c2oc3cc(OC)ccc3c(=O)c2O)c(OC)c1 [compound 34] |  | 47.4 | 
34 |  | CCOc1ccc2c(=O)c(O)c(-c3ccccc3)oc2c1 [compound 35] |  | 111 | 
35 | 12 | CCOc1ccc(-c2oc3cc(OCC)ccc3c(=O)c2O)cc1 [compound 36] | antiviral activity was detected | 47.8 | 
36 | 7.97 | CCOc1cccc(-c2oc3cc(OCC)ccc3c(=O)c2O)c1 [compound 37] | antiviral activity was detected | 47.8 | 
37 | 8.38 | CCCCOc1ccc2c(=O)c(O)c(-c3ccccc3)oc2c1 [compound 38] | Antiviral activity was provided | 50.3 | 
38 | 17.3 | O=c1c(O)c(-c2ccc(OCc3ccccc3)cc2)oc2cc(OCc3ccccc3)ccc12 [compound 39] | Antiviral activity was provided | 69.3 | 

Row | IC50 ([1]; flavonols (Table 1)) [µM] | Compound | antiviral (antirotavirus) activity in words [1] | CC50 (MA104 cells; flavonols (Table 1)) [µM] | also measured
39 |  | COc1c(OC)c(O)c2c(=O)cc(-c3ccc(O)cc3)oc2c1OC [compound 40] |  |  | IC50 ([1]; flavones (Table 2)): 7.56 µM; CC50 (MA104 cells; flavones (Table 2)): 22.7 µM
40 |  | COc1c(-c2ccc(O)c(O)c2)oc2cc(O)cc(O)c2c1=O [compound 43] | conferred an antiviral activity |  | IC50 ([1]; flavones (Table 2)): 12.3 µM; CC50 (MA104 cells; flavones (Table 2)): 49.3 µM
41 |  | C[C@@H]1O[C@@H](Oc2c(-c3ccc(O)c(O)c3)oc3cc(O)cc(O)c3c2=O)[C@H](O)[C@H](O)[C@H]1O [compound 44] | did not provide antiviral activity |  | CC50 (MA104 cells; flavones (Table 2)): 69.6 µM
42 |  | C[C@@H]1O[C@@H](OC[C@H]2O[C@@H](Oc3c(-c4ccc(O)c(O)c4)oc4cc(O)cc(O)c4c3=O)[C@H](O)[C@@H](O)[C@@H]2O)[C@H](O)[C@H](O)[C@H]1O [compound 45, rutin] | did not provide antiviral activity |  | inhibitory effect on rotavirus infection in words (rotavirus): low inhibitory effect
43 |  | O=c1c(OS(=O)(=O)O)c(-c2ccc(O)c(O)c2)oc2cc(O)cc(O)c12 [compound 47] | conferred an antiviral activity |  | IC50 ([1]; flavones (Table 2)): 10.2 µM; CC50 (MA104 cells; flavones (Table 2)): 40.9 µM
44 |  | COc1ccc(-c2cc(=O)c3cc(OCc4ccccc4)ccc3o2)cc1 [compound 48] | antiviral activity was not shown |  | CC50 (MA104 cells; flavones (Table 2)): 21.8 µM
45 |  | COc1ccc(-c2cc(=O)c3c(OC)c(OC)c(OC)c(OC)c3o2)cc1 [compound 49] |  |  | IC50 ([1]; flavones (Table 2)): 28.2 µM; CC50 (MA104 cells; flavones (Table 2)): 168 µM
46 |  | COc1ccc(-c2cc(=O)c3c(O)cc(OC)cc3o2)cc1 [compound 50] |  |  | IC50 ([1]; flavones (Table 2)): 13.1 µM; CC50 (MA104 cells; flavones (Table 2)): 52.4 µM
47 |  | COc1ccc(-c2cc(=O)c3c(O)c(OC)c(OC)c(OC)c3o2)cc1 [compound 51] |  |  | IC50 ([1]; flavones (Table 2)): 7.26 µM; CC50 (MA104 cells; flavones (Table 2)): 43.6 µM
48 |  | COc1ccc(-c2cc(=O)c3c(O)c(OC)c(OC)cc3o2)cc1 [compound 52] |  |  | IC50 ([1]; flavones (Table 2)): 15.6 µM; CC50 (MA104 cells; flavones (Table 2)): 23.8 µM
49 |  | COc1ccc(-c2cc(=O)c3c(OC)c(OC)c(OC)cc3o2)cc1OC [compound 54] |  |  | IC50 ([1]; flavones (Table 2)): 6.98 µM; CC50 (MA104 cells; flavones (Table 2)): 41.9 µM
50 |  | COc1ccc(-c2cc(=O)c3c(OC)c(OC)c(OC)c(OC)c3o2)cc1OC [compound 55] | antiviral effect was not shown |  | CC50 (MA104 cells; flavones (Table 2)): 38.8 µM
51 |  | COc1ccc(-c2oc3c(OC)c(OC)c(OC)c(OC)c3c(=O)c2OC)cc1OC [compound 57] | weak antirotavirus activity |  | IC50 ([1]; flavones (Table 2)): 18 µM; CC50 (MA104 cells; flavones (Table 2)): 36.1 µM
52 |  | COc1cc(-c2oc3c(OC)c(OC)cc(O)c3c(=O)c2OC)ccc1O [compound 59] |  |  | IC50 ([1]; flavones (Table 2)): 6.95 µM; CC50 (MA104 cells; flavones (Table 2)): 41.7 µM
53 |  | COc1ccc(-c2oc3c(OC)c(OC)c(OC)c(O)c3c(=O)c2OC)cc1O [compound 60] |  |  | IC50 ([1]; flavones (Table 2)): 77.2 µM; CC50 (MA104 cells; flavones (Table 2)): 77.2 µM
54 |  | COc1ccc(-c2cc(=O)c3c(O)cc(O[C@@H]4O[C@H](CO[C@@H]5O[C@@H](C)[C@H](O)[C@@H](O)[C@H]5O)[C@@H](O)[C@H](O)[C@H]4O)cc3o2)cc1O [dosmin] |  |  | IC50 (rotavirus): 10 µM
55 |  | COc1ccc([C@@H]2CC(=O)c3c(O)cc(O[C@@H]4O[C@H](CO[C@@H]5O[C@@H](C)[C@H](O)[C@@H](O)[C@H]5O)[C@@H](O)[C@H](O)[C@H]4O)cc3O2)cc1O [hesperidin] |  |  | IC50 (rotavirus): 10 µM
56 |  | quercetrin [compound 46] | did not provide antiviral activity |  | CC50 (MA104 cells; flavones (Table 2)): 27.2 µM
